Data on 98 molecules can be found in ChEMBL document CHEMBL4513216, “Probing the Open Global Health Chemical Diversity Library for Multistage-Active Starting Points for Next-Generation Antimalarials” (ACS Infect Dis, 2020).

The data set is described as follows: Toxicity liver stage against HepG2, at 10uM. The class given is cell-based. On the set-up: test concentration 10 uM, cell line HepG2-A16-CD81EGFP. The following applies: human, HepG2-A16-CD81EGFP cells; read-out: INHIBITION
Summed up:
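Uninfected HepG2-A16-CD81EGFP cells, 3 × 10^3 per well, 1536-well, plated on prespotted compound at 10 μM final, parasite-free screening media added to match infected plates; puromycin 10 μM positive, DMSO 0.5% negative; run in parallel with 48 h PbLuc assay at 37 °C, 5% CO2; viability by CellTiter-Glo luminescence, normalized to controls.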
Take `Cc1cccc(SC2CCN(Cc3nc(CC4CC4)no3)CC2)c1`: the cytotoxicity at 10 µM is -6.51%. Turning to `CC(=O)N1N=C(COc2ccc(C)cc2)OC1c1ccc(N(C)C)cc1` (stereo not drawn), the cytotoxicity at 10 µM was -3.33%.

As for `CC(=O)c1cn(CCC(=O)N[C@@H](CC(C)C)C(=O)O)c2ccccc12`, the cytotoxicity at 10 µM came to 2.1%. Next, `Cn1ccc2ccc(C(=O)NC3CCOC(C)(C)C3)cc21` (stereo not drawn): 3.13%.

`CN1CCN(C(=O)c2cc3sccc3n2Cc2ccccc2Cl)CC1`: the cytotoxicity at 10 µM was 2.3%. For the molecule `Cc1ccsc1C1CC(=O)Nc2c1cnn2C(C)C` (stereo not drawn), the cytotoxicity at 10 µM was -7.7%. Under `COCCN(Cc1ccoc1)C(=O)c1ccccn1` stands 9.24%. Next, `CCS(=O)(=O)NCC1OCCc2cn(CCOC)nc21` (stereo not drawn): 9.43%; `c1nc2c(c(C3CCOC3)n1)CCN(Cc1ccoc1)CC2` (stereo not drawn): 7.01%. Under `COc1ccccc1C1CC(=O)Nc2c1c(=O)[nH]n2C1CCCC1` (stereo not drawn) stands -3.85%.

As for `COc1ccc(Br)c(C(=O)NCC2CCN(C(=O)c3ccoc3)CC2)c1`, the cytotoxicity at 10 µM is -21.7%. In the case of `CCn1cc(-c2cc(C(F)(F)F)nn2CCC#N)cn1`, the cytotoxicity at 10 µM was 3.93%. Under `CCn1cncc1CN1CCc2nc3sccc3c(=O)n2CC1` stands -2.55%; under `CCc1ncc(CN2C[C@@H]3C[C@@H](O)CN3C[C@@H]2Cc2ccccc2)cn1`, -5.02%.

Take `O=C1NC2(CCc3ccccc31)CCN(C(=O)c1cccnc1)C2` (stereo not drawn): the cytotoxicity at 10 µM came to 5.5%. Next, `CCS(=O)(=O)N1C[C@@H](O)[C@H](N(C)Cc2ccc(F)cc2)C1`: 4.54%; `CC(=O)N1CCC(c2cccc(NC3CCOCC3)n2)CC1`: 13.3%; `COc1ccc(C2CNCCN2C(=O)c2cccc3ncccc23)cc1` (stereo not drawn): -8.73%. Under `Cc1nc(C2CCCN(C(C)C)C2)sc1Br` (stereo not drawn) stands -4.52%. In the case of `c1ccc(CCN2CCCC2c2ccnc(Nc3ncccn3)n2)cc1` (stereo not drawn), the cytotoxicity at 10 µM amounted to 2.14%. Next, `CNc1cc(C)nc(C2CN(Cc3ccc(C)nc3)CCO2)c1` (stereo not drawn): -2.29%.

For the molecule `O=C(Nc1ccccc1)N1CCn2c(nnc2C2CCNCC2)C1`, the cytotoxicity at 10 µM was -3.84%.

For `CC(C)NC(=O)N1CCC2(CC1)CN(C(=O)NC(C)C)CCO2`, the cytotoxicity at 10 µM is 11.8%. Next, `O=C(NCC(O)CO)Nc1cc(Br)ccc1F` (stereo not drawn): 1.69%. Next, `NC(=O)CN(Cc1cccc(Oc2ccccc2)c1)C(=O)C1CC1`: 4.59%; `COc1ccc(CNCCc2cccc(C(N)=O)c2)cc1C`: -6.81%; `O=C(COc1ccccc1)NS(=O)(=O)Cc1ccccc1`: -12.3%. Regarding `COC(=O)c1cc(NCc2cscn2)ccc1C`, the cytotoxicity at 10 µM came out at 5.17%. On to `Cn1nc2c(cc1=O)CN(CC(=O)NC1CCCCNC1=O)CC2` (stereo not drawn), for which the cytotoxicity at 10 µM turned out to be 1.9%. Take `CS(=O)(=O)c1cccc(Cl)c1C(=O)NCCN1C(=O)CCC1=O`: the cytotoxicity at 10 µM was -1.19%. As for `CS(=O)(=O)CCCC(=O)Nc1cc(-c2cccc(F)c2F)n[nH]1`, the cytotoxicity at 10 µM is 4.77%. Next, `Cc1noc(C)c1CNC(=O)NCCC(=O)N1CCCc2ccccc21`: -0.353%; `CC(C)(C)C(=O)N1CCC(COCc2ccccc2)C1` (stereo not drawn): 12.8%; `Cc1csc(N2CCN(C(=O)c3cc(C4CC4)[nH]n3)CC2)n1`: 3.34%. Next, `NS(=O)(=O)CCCNC(=O)C1(c2cccc(Cl)c2)CC1`: -4.02%; `CCOc1ccc(S(=O)(=O)NC(=O)c2c(C)noc2C(C)C)cc1`: -3.08%; `CN(Cc1nccn1C)S(=O)(=O)c1cccc(C#N)c1`: 15.1%. Next, `O=C(NCCNc1ncccn1)c1scnc1Cl`: -3.11%; `CC(C#N)(NC(=O)COc1ccccc1Br)C1CC1` (stereo not drawn): 7.45%; `CC1c2cccn2CCN1S(=O)(=O)N1CCCCCC1` (stereo not drawn): -2.3%. Consider `CN(CCCc1cc(-c2ccccc2)n[nH]1)C(=O)CCCn1cncn1`, for which the cytotoxicity at 10 µM is -147%.

With `CC(C)CCNC(=O)CCc1ccnc2ccccc12`, the cytotoxicity at 10 µM is -0.69%. Next, `COc1ccc(CNC(C)c2cn[nH]c2C)cc1` (stereo not drawn): 6.1%. Next, `CC(C)Cn1cnc(S(=O)(=O)NCCc2nnc3ccccn23)c1`: 6.48%; `COc1ccc(CN2CCN(c3ncc(Cl)cn3)CC2)cc1`: -4.86%. Next, `CCc1ccc(Cn2nccc2NC(=O)C2CCS(=O)(=O)C2)cc1` (stereo not drawn): -1.32%; `O=C(NS(=O)(=O)c1cccc(F)c1)c1ccccc1F`: 9.39%; `Cn1c(N)nnc1SCC1OCCc2ccccc21` (stereo not drawn): 0.355%. Turning to `CC(=O)c1ccc(CNC(=O)c2cc(C#N)cn2C)nc1C`, the cytotoxicity at 10 µM was found to be 5.44%. Under `Cc1cnn(CCNCc2csc(C)n2)c1` stands 5.79%; under `CC(C)c1noc(CCC(=O)NC(C)c2nnc3n2CCCCC3)n1` (stereo not drawn), -4.35%. On to `Cc1cc(CNC(=O)NC(C)c2ccncc2)no1` (stereo not drawn), for which the cytotoxicity at 10 µM was -13.5%.

Regarding `Cc1c(C(=O)NC(C)C(C)C)nnn1-c1cccc2c1CCN(C)C2` (stereo not drawn), the cytotoxicity at 10 µM was -9.03%. Turning to `CCN1CC(C(=O)NCc2ccc3c(c2)nc(C)n3C)CCC1=O` (stereo not drawn), the cytotoxicity at 10 µM was -6.9%. Consider `CN(Cc1ccoc1)C(=O)C1(Oc2ccc(Cl)cc2)CCNCC1`, for which the cytotoxicity at 10 µM was 5.73%. With `O=C(NCCOCCO)c1cnc(-c2ccccc2)nc1O`, the cytotoxicity at 10 µM is 0.701%. For the molecule `O=C(CCCc1cn[nH]c1)N1C[C@H](CO)C[C@H](CN2CCCC2)C1`, the cytotoxicity at 10 µM is -10.2%. Next, `CN1CCN(Cc2c[nH]cn2)CC12CCC(=O)N(CC1CC1)CC2` (stereo not drawn): 2.98%. Under `Cc1ccc(OCc2occc2C(=O)N2CCCCC(N)C2)cc1` (stereo not drawn) stands -8.84%; under `OCCC1CN(c2nc(-c3ccncc3)nc3c2CCNCC3)CCO1` (stereo not drawn), 5.05%; under `CN(C)S(=O)(=O)N1CCCC(c2nccn2Cc2cccnc2)C1` (stereo not drawn), 4.61%. Under `COc1cnc(CN2CCN(CC(C)C)C(=O)C2C)cc1O` (stereo not drawn) stands 3.28%; under `CCn1c(N)nc2cc(C(=O)NCCCc3ccccn3)cnc21`, -7.38%; under `CC(C)Oc1ccccc1-c1cc(CN)ccc1F`, -2.69%. For the molecule `CN1CCCC(CCC(=O)N2CCc3onc(C(=O)N(C)C)c3C2)C1` (stereo not drawn), the cytotoxicity at 10 µM is -11%.

Consider `CNc1ncc(C(=O)N2CC[C@@](O)(C3CCOCC3)[C@H](C)C2)cn1`, for which the cytotoxicity at 10 µM came to 4.56%. Under `CSCc1noc(C2CCC(=O)N(CCCN3CCCC3=O)C2)n1` (stereo not drawn) stands 3.59%; under `Cc1cc(C)n(CC(C)NC(=O)c2cc(CN3CCC(O)CC3)on2)n1` (stereo not drawn), 0.873%; under `CSc1ccccc1C(=O)N1CCOC(CCN(C)C)C1` (stereo not drawn), 7.46%. Under `Cc1cc2[nH]c(CN3CCOC(Cc4ccccc4)C3)cc(=O)n2n1` (stereo not drawn) stands -24.1%. Take `Cn1c(CN2CCC(O)CC2)nnc1C1CCCN(C(=O)C2CNC2)C1` (stereo not drawn): the cytotoxicity at 10 µM was found to be 3.19%. With `O=C1CCc2ccccc2N1CCCn1cnnn1`, the cytotoxicity at 10 µM stood at 3.92%. Under `O=C(CCCc1cn[nH]c1)N1C[C@@H](CN2CCCC2)C[C@H](CO)C1` stands -8.96%; under `O=C(CCS(=O)(=O)c1ccccc1)NC1CCOC2(CCOCC2)C1` (stereo not drawn), 7.56%. Next, `Cc1nc(O)cc(CNC(=O)CC[C@@H]2CCCN3CCCC[C@H]23)n1`: 1.87%. Under `CCN(Cc1noc(CC(C)C)n1)Cc1ccccc1OCC(=O)O` stands -49%; under `COc1cccc(F)c1-c1c[nH]c(C)n1`, -0.654%.

For `c1cncc(NCCCNC2CCSC2)c1` (stereo not drawn), the cytotoxicity at 10 µM was -3.62%. Next, `COCc1nc(CNC2CCC3(CCNCC3)CC2)no1`: -3.13%; `CC(C)c1nc(N2CCN3CCCC3C2)c2cnn(C)c2n1` (stereo not drawn): -11.9%; `CCn1ncnc1C1CC(=O)NCc2nc3ccccn3c21` (stereo not drawn): -12.2%.

As for `Cc1ncc(-c2nc3cc(S(=O)(=O)N4CCCC4)ccc3n2C)cn1`, the cytotoxicity at 10 µM is -21%. In the case of `Cc1cnc(N2CCCC3(CCCN(C)C3)C2)nc1` (stereo not drawn), the cytotoxicity at 10 µM was -11.8%.

Take `CCC(CC)C(=O)NS(=O)(=O)c1ccc(C#N)cc1C(F)(F)F`: the cytotoxicity at 10 µM was -15.9%. As for `COCc1nc(C(=O)NS(=O)(=O)c2c(C)c(C)cc(C)c2C)cs1`, the cytotoxicity at 10 µM is -8.01%. Under `COc1ccc(F)cc1C(C)NC(=O)NCCCn1cncn1` (stereo not drawn) stands -17.8%; under `Cc1ccc(NC2CCN(C(=O)c3cccc4cccnc34)CC2)nn1`, -8.31%. Under `O=C(COc1ccc(C(F)(F)F)cc1)N1CCOCC1c1ncon1` (stereo not drawn) stands -12.5%.

Regarding `OCCN1CCN(CC(O)c2ccc(OC(F)(F)F)cc2)CC1` (stereo not drawn), the cytotoxicity at 10 µM is -20.8%. Next, `Cc1ccccc1CCC(=O)N1CCCC(c2cc(C(N)=O)[nH]n2)C1` (stereo not drawn): -11.3%; `c1csc(-c2nc(CN3CCn4c(nnc4C4CC4)C3)co2)c1`: 7.17%; `Cc1ccc(NC2CCN(C(=O)c3cc(C(N)=O)cs3)CC2)nn1`: 2.94%. Next, `COc1c(C2CCCN2C(=O)c2ccc3cc[nH]c3c2)c(C)nn1C` (stereo not drawn): -2.74%; `CNC(=O)CN1CCO[C@H]2CN(C(=O)c3ccncc3F)C[C@H]21`: -155%. Under `O=C(CO[C@@H]1CC[C@H]2[C@H]1OCCN2CC1CCOCC1)N1CCCC1` stands -11.6%. With `Cc1cc(CN2C[C@@H]3CN(C(=O)c4ccco4)CCO[C@@H]3C2)no1`, the cytotoxicity at 10 µM was -141%. In the case of `O=c1c2c[nH]c(N3CCC(O)CC3)nc-2cn1Cc1cccc(F)c1`, the cytotoxicity at 10 µM was found to be 20.6%. Under `O=c1[nH][nH]c2cn(-c3ccc(Cl)cc3)c(=O)n12` stands 6.45%.
